We go through five substances from publication PMC9339567 (Journal of Food and Drug Analysis, 2016).

The conditions of data set [1]: ref 32 (Sampath Kumar et al); cited from earlier work.
For data set [2] the following is noted: cited from earlier work.
The conditions of data set [3]: ref 28 (Tanzadehpanah et al); cited from earlier work.
The subject of a further data set is HFLF-PI 5 cells. The data set can be described thus: Cytotoxicity assay. The class given is cell-based, human. To be noted: 0–1 mg/mL, MTT 570 nm. An outline of the steps: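 HFLF-PI 5 human lung cells were grown in RPMI with penicillin/streptomycin and 10% FBS at 37°C, 5% CO2. Cells were seeded at 1 × 10^5 cells/mL and, at 75% confluence, exposed to test compound at 0–1 mg/mL for 24, 48 or 72 hours, with PBS as control. After PBS washes, MTT (5 mg/mL stock) was added overnight at 37°C and formazan dissolved in DMSO. A570 was read and cytotoxicity % calculated relative to control.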

Data set [4] in a line: DPPH radical scavenging assay. To be noted: 15 μg/mL; absorbance 517 nm, 30 minutes in dark, room temperature; triplicate. The gist of the method:
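Test compound at 0.007–1 mg/mL, or GSH positive control over the same range, was mixed with an equal volume of 99.5% ethanol containing 0.02% DPPH. The mixture was held 30 minutes in the dark at room temperature and A517 read, with distilled water replacing sample as control. Scavenging % = (Acontrol − Asample)/Acontrol × 100; triplicate.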

Data set [5] in a line: ABTS radical scavenging activity assay. To be noted: 6 minutes incubation, absorbance 734 nm; triplicate.

Entries after “also recorded” stand apart in the source; their conditions may differ. Where no end group is shown, it is not given here.

ACFL: the “Inhibition of the oxidation process relative to α-tocopherol” value in data set [1] is “greater levels of inhibition of the oxidation process”.

In the case of HGPLGPL, the “Activity against ROS and linoleic acid peroxidation” value in data set [2] is listed as “strong activity”.

LTEQESGVPVMK: in data set [3], the “IC50 DPPH radical scavenging” value was 28.6 ± 1.08 µg/mL.

Consider WESLSRLLG [WG-9], for which the “Effect on cell viability” value is “no significantly effect on cell viability; also recorded: no significant cytotoxic effect” with HFLF-PI 5 cells (24 hours, triplicate); “significantly reduced” in the data set with HFLF-PI 5 cells (48 hours, p < 0.05); “significantly reduced” in the data set with HFLF-PI 5 cells (72 hours, p < 0.05).

As to glutathione [GSH], the DPPH-radical scavenging in data set [4] is listed as 67%. The “IC50 ABTS radical scavenging” value in data set [5] was below 15 µg/mL.
